ChEMBL document CHEMBL4680165, “β-Lactams with antiproliferative and antiapoptotic activity in breast and chemoresistant colon cancer cells” (Eur J Med Chem, 2020)
Calls of active or inactive are those of the source. The calls are words filed in the database; no cut-off is given here.

Tests used:
[1] = test system: SK-MEL-2; test: Antiproliferative activity against human SK-MEL-2 cells assessed as cell growth inhibition; type: functional
Outline: (§1)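 NCI60 cell line screen: cells exposed for 48 h to five concentrations (100, 10, 1, 0.1 and 0.01 µM). GI50 is the molar concentration giving 50% growth inhibition; TGI and LC50 were also determined.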

[2] = test system: MDA-MB-468; test: Antiproliferative activity against human MDA-MB-468 cells assessed as cell growth inhibition; type: functional
Outline: (§2)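 NCI 60 cell line screen. Five concentrations (100, 10, 1, 0.1 and 0.01 µM) with 48 h drug exposure. GI50 is the molar concentration giving 50% growth inhibition; TGI and LC50 were also derived.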

[3] = test system: Malme-3M; test: Antiproliferative activity against human Malme-3M cells assessed as cell growth inhibition; type: functional; outline: as §2
[4] = test system: U-251; test: Antiproliferative activity against human U251 cells assessed as cell growth inhibition; type: functional; outline: as §1
[5] = test system: NCI-H460; test: Antiproliferative activity against human NCI-H460 cells assessed as cell growth inhibition; type: functional; outline: as §2
[6] = test system: UDP-glucuronosyltransferases (UGTs); test: Metabolic stability in human liver microsomes assessed as UGT-mediated N-glucuronidation by measuring intrinsic clearance at 3 uM measured up to 45 mins by LC-MS/MS analysis; type: ADME; conditions: microsomes, 0.75 h, 3 µM
Outline: (§3)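 Pooled human liver microsomes (0.5 mg/mL protein final) with alamethicin (25 µg/mg) in 0.1 M phosphate pH 7.4, compound 3 µM final (0.25% DMSO), preincubated 37 °C. Reaction started with UDPGA (1 mM final). Sampled at 0, 5, 15, 30, 45 min into methanol, analysed by LC-MS/MS. Minus-UDPGA control run 45 min. Single incubations; t½ and CLint taken from the elimination rate constant.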

[7] = test system: NCI-H522; test: Antiproliferative activity against human […] cells assessed as cell growth inhibition; type: functional; outline: as §2
[8] = test system: OVCAR-8; test: Antiproliferative activity against human OVCAR-8 cells assessed as cell growth inhibition; type: functional; outline: as §2
[9] = Selectivity index, ratio of IC50 for human MCF7 cells to IC50 for human HT-29 cells assessed as reduction in cell viability after 72 hrs by alamar blue assay; type: functional
[10] = test system: SF-295; test: Antiproliferative activity against human SF295 cells assessed as cell growth inhibition; type: functional; outline: as §2
[11] = test system: MCF7; test: Antiproliferative activity against human MCF7 cells assessed as cell growth inhibition; type: functional; outline: as §2
[12] = test system: OVCAR-4; test: Antiproliferative activity against human OVCAR-4 cells assessed as cell growth inhibition; type: functional; outline: as §2
[13] = test system: EKVX; test: Antiproliferative activity against human EKVX cells assessed as cell growth inhibition; type: functional; outline: as §2
[14] = test system: KM12; test: Antiproliferative activity against human KM12 cells assessed as cell growth inhibition; type: functional; outline: as §2
[15] = test system: SK-MEL-5; test: Antiproliferative activity against human SK-MEL-5 cells assessed as cell growth inhibition; type: functional; outline: as §1
[16] = test system: PC-3; test: Antiproliferative activity against human PC-3 cells assessed as cell growth inhibition; type: functional; outline: as §2
[17] = test system: ACHN; test: Antiproliferative activity against human ACHN cells assessed as cell growth inhibition; type: functional; outline: as §2
[18] = test system: MDA-MB-231; test: Antiproliferative activity against human MDA-MB-231 cells assessed as cell growth inhibition; type: functional; outline: as §2
[19] = test system: SK-MEL-28; test: Antiproliferative activity against human SK-MEL-28 cells assessed as cell growth inhibition; type: functional; outline: as §1
[20] = test system: DU-145; test: Antiproliferative activity against human DU-145 cells assessed as cell growth inhibition; type: functional; outline: as §2
[21] = test system: BT-549; test: Antiproliferative activity against human BT-549 cells assessed as cell growth inhibition; type: functional; outline: as §2
[22] = test system: COLO 205; test: Antiproliferative activity against human COLO 205 cells assessed as cell growth inhibition; type: functional; outline: as §2
[23] = test system: HCT-15; test: Antiproliferative activity against human HCT-15 cells assessed as cell growth inhibition; type: functional; outline: as §2
[24] = test system: NCI-H226; test: Antiproliferative activity against human NCI-H226 cells assessed as cell growth inhibition; type: functional; outline: as §2
[25] = test system: NCI/ADR-RES; test: Antiproliferative activity against human NCI/ADR-RES cells assessed as cell growth inhibition; type: functional; outline: as §2
[26] = test system: NCI-H23; test: Antiproliferative activity against human NCI-H23 cells assessed as cell growth inhibition; type: functional; outline: as §2
[27] = test system: HL-60; test: Antiproliferative activity against human HL60 cells assessed as cell growth inhibition; type: functional; outline: as §2
[28] = test system: OVCAR-5; test: Antiproliferative activity against human OVCAR-5 cells assessed as cell growth inhibition; type: functional; outline: as §2
[29] = test system: SW-620; test: Antiproliferative activity against human SW-620 cells assessed as cell growth inhibition; type: functional; outline: as §1
[30] = test system: TK-10; test: Antiproliferative activity against human TK-10 cells assessed as cell growth inhibition; type: functional; outline: as §1
[31] = Antiproliferative activity against human NCI-H332M cells assessed as cell growth inhibition; type: functional; outline: as §2
[32] = test system: SF-539; test: Antiproliferative activity against human SF539 cells assessed as cell growth inhibition; type: functional; outline: as §1
[33] = test system: SN12C; test: Antiproliferative activity against human SN12C cells assessed as cell growth inhibition; type: functional; outline: as §1
[34] = test system: OVCAR-3; test: Antiproliferative activity against human OVCAR-3 cells assessed as cell growth inhibition; type: functional; outline: as §2
[35] = test system: SR; test: Antiproliferative activity against human SR cells assessed as cell growth inhibition; type: functional; outline: as §1
[36] = test system: 786-0; test: Antiproliferative activity against human 786-0 cells assessed as cell growth inhibition; type: functional; outline: as §2
[37] = test system: CCRF-CEM; test: Antiproliferative activity against human CCRF-CEM cells assessed as cell growth inhibition; type: functional; outline: as §2
[38] = test system: SK-OV-3; test: Antiproliferative activity against human SK-OV-3 cells assessed as cell growth inhibition; type: functional; outline: as §1
[39] = test system: UDP-glucuronosyltransferases (UGTs); test: Metabolic stability in human liver microsomes assessed as UGT-mediated N-glucuronidation by measuring half life at 3 uM measured up to 45 mins by LC-MS/MS analysis; type: ADME; conditions: microsomes, 0.75 h, 3 µM; outline: as §3
[40] = test system: MDA-MB-435; test: Antiproliferative activity against human MDA-MB-435 cells assessed as cell growth inhibition; type: functional; outline: as §2
[41] = test system: RPMI-8226; test: Antiproliferative activity against human RPMI-8226 cells assessed as cell growth inhibition; type: functional; outline: as §2
[42] = test system: IGROV-1; test: Antiproliferative activity against human IGROV-1 cells assessed as cell growth inhibition; type: functional; outline: as §2
[43] = test system: HCT-116; test: Antiproliferative activity against human HCT-116 cells assessed as cell growth inhibition; type: functional; outline: as §2
[44] = test system: HOP-92; test: Antiproliferative activity against human HOP-92 cells assessed as cell growth inhibition; type: functional; outline: as §2
[45] = test system: Hs-578T; test: Antiproliferative activity against human Hs-578T cells assessed as cell growth inhibition; type: functional; outline: as §2
[46] = test system: SNB-19; test: Antiproliferative activity against human SNB-19 cells assessed as cell growth inhibition; type: functional; outline: as §1
[47] = test system: HOP-62; test: Antiproliferative activity against human HOP-62 cells assessed as cell growth inhibition; type: functional; outline: as §2
[48] = test system: SF-268; test: Antiproliferative activity against human SF-268 cells assessed as cell growth inhibition; type: functional; outline: as §2
[49] = test system: LOX IMVI; test: Antiproliferative activity against human LOX IMVI cells assessed as cell growth inhibition; type: functional; outline: as §2
[50] = test system: A498; test: Antiproliferative activity against human A498 cells assessed as cell growth inhibition; type: functional; outline: as §2
[51] = test system: HT-29; test: Antiproliferative activity against human HT-29 cells assessed as cell growth inhibition; type: functional; outline: as §2
[52] = test system: MOLT-4; test: Antiproliferative activity against human MOLT-4 cells assessed as cell growth inhibition; type: functional; outline: as §2
[53] = test system: MCF7; test: Antiproliferative activity against human MCF7 cells assessed as reduction in cell viability after 72 hrs by alamar blue assay; type: functional, cell-based; conditions: MCF7, 72 h
Outline: (§4)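 Cells seeded at 5 x 10^3/well (MCF-7) or 1 x 10^4/well (HT-29, HEK-293T) and treated after 24 h with serial dilutions (0.001-100 µM) in 1% v/v ethanol vehicle. Alamar Blue 10% v/v added at 72 h, then 3-5 h at 37 °C in the dark; fluorescence ex 530/em 590 nm. Viability relative to vehicle; IC50 from dose-response curves; mean of three experiments in triplicate.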

[54] = test system: HT-29; test: Antiproliferative activity against human HT-29 cells assessed as reduction in cell viability after 72 hrs by alamar blue assay; type: functional, cell-based; conditions: HT-29, 72 h; outline: as §4
[55] = test system: M14; test: Antiproliferative activity against human M14 cells assessed as cell growth inhibition; type: functional; outline: as §2
[56] = test system: HCC 2998; test: Antiproliferative activity against human HCC-2998 cells assessed as cell growth inhibition; type: functional; outline: as §2
[57] = test system: A549; test: Antiproliferative activity against human A549 cells assessed as cell growth inhibition; type: functional; outline: as §2
[58] = test system: CAKI-1; test: Antiproliferative activity against human […] cells assessed as cell growth inhibition; type: functional; outline: as §2
[59] = test system: SNB-75; test: Antiproliferative activity against human SNB-75 cells assessed as cell growth inhibition; type: functional; outline: as §1
[60] = test system: UO-31; test: Antiproliferative activity against human UO-31 cells assessed as cell growth inhibition; type: functional; outline: as §1
[61] = test system: K562; test: Antiproliferative activity against human K-562 cells assessed as cell growth inhibition; type: functional; outline: as §2
[62] = test system: T47D; test: Antiproliferative activity against human T47D cells assessed as cell growth inhibition; type: functional; outline: as §1
[63] = test system: UACC-62; test: Antiproliferative activity against human UACC-62 cells assessed as cell growth inhibition; type: functional; outline: as §1
[64] = target: Tubulin (Homo sapiens) (UniProt P68371+Q9H4B7+P0DPH7+P68366+Q13509+Q71U36+P04350+Q3ZCM7+P07437+P68363+Q9BQE3+Q6PEY2+Q13885+Q9BVA1+Q9BUF5); test: Induction of microtubule depolymerization in human MCF7 cells at 1 uM after 16 hrs by immunofluorescence staining based confocal microscopic analysis; type: cell-based

## COc1ccc([C@H]2[C@H](c3ccccc3)C(=O)N2c2cc(OC)c(OC)c(OC)c2)cc1F
[1]
  GI50: 35.4 nM
[2]
  GI50: 28.7 nM
[3]
  GI50: > 100000 nM
[4]
  GI50: 35.9 nM
[5]
  GI50: 34.4 nM
[6]
  CLH: 0.98 µL/min/mg
[7]
  GI50: 18.6 nM
[8]
  GI50: 34.4 nM
[9]
  Ratio IC50: 1.88
[10]
  GI50: 29 nM
[11]
  GI50: 29.6 nM
[12]
  GI50: 87.1 nM
[13]
  GI50: 77.6 nM
[14]
  GI50: 33.1 nM
[15]
  GI50: 27.1 nM
[16]
  GI50: 40.3 nM
[17]
  GI50: 44 nM
[18]
  GI50: 45.2 nM
[19]
  GI50: 1370 nM
[20]
  GI50: 35.4 nM
[21]
  GI50: 26.6 nM
[22]
  GI50: 19.4 nM
[23]
  GI50: 33.6 nM
[24]
  GI50: 35 nM
[25]
  GI50: 39.4 nM
[26]
  GI50: 48.9 nM
[27]
  GI50: 22.3 nM
[28]
  GI50: 51.7 nM
[29]
  GI50: 41.9 nM
[30]
  GI50: 1680 nM
[31]
  GI50: 68.7 nM
[32]
  GI50: 23.4 nM
[33]
  GI50: 56.1 nM
[34]
  GI50: 28 nM
[35]
  GI50: 37.3 nM
[36]
  GI50: 31.4 nM
[37]
  GI50: 36.1 nM
[38]
  GI50: 34.8 nM
[39]
  t1/2: 23.5 h
[40]
  GI50: 18.7 nM
[41]
  GI50: 41.3 nM
[42]
  GI50: 42.8 nM
[43]
  GI50: 32.4 nM
[44]
  GI50: 2840 nM
[45]
  GI50: 43.4 nM
[46]
  GI50: 49.9 nM
[47]
  GI50: 37.9 nM
[48]
  GI50: 44.3 nM
[49]
  GI50: 29.6 nM
[50]
  GI50: 27 nM
[51]
  GI50: 26 nM
[52]
  GI50: 38.1 nM
[53]
  IC50: 17 nM
[54]
  IC50: 9 nM
[55]
  GI50: 22.6 nM
[56]
  GI50: 39.4 nM
[57]
  GI50: 36.8 nM
[58]
  GI50: 33.2 nM
[59]
  GI50: 31.4 nM
[60]
  GI50: 77.1 nM
[61]
  GI50: 32.1 nM
[62]
  GI50: > 100000 nM
[63]
  GI50: 54.3 nM

## CC(=O)O[C@H]1C(=O)[C@@]2(C)[C@H]([C@H](OC(=O)c3ccccc3)[C@]3(O)C[C@H](OC(=O)[C@H](O)[C@@H](NC(=O)c4ccccc4)c4ccccc4)C(C)=C1C3(C)C)[C@]1(OC(C)=O)CO[C@@H]1C[C@@H]2O
[64]
  Activity: Active
